The values below come from paper PMC4428392 (Anti-Cancer Agents in Medicinal Chemistry, 2014).

Common to all, as to type: cell-based, Human
Data set [1] has as its system NCI-H460. In words: MTT cytotoxicity assay in normoxia and hypoxia, NCI-H460. Conditions: for IC50: Homo sapiens. Summed up:
(§1)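 MCF-7 and HCT-116 were grown in DMEM; NCI-H460 in RPMI 1640 plus 10 mM HEPES; all media had 10% FBS, pyruvate and 1.5 g/L bicarbonate. Cells were seeded at 20000/well and grown 24 h at 20% O2, 5% CO2, 37 °C. Serial compound concentrations were then given for 24 h in normoxia, or for 6 h hypoxia (3% O2) followed by 18 h normoxia. MTT was read at 545 nm. IC50 came from linear regression of % inhibition versus log concentration, and HCR = IC50 normoxia/IC50 hypoxia.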
Background: Tetrazolium dyes change colour on reduction, which living cells bring about.

For data set [2], the system named is HCT-116. Briefly: MTT cytotoxicity assay in normoxia and hypoxia, HCT-116. Conditions: for IC50: Homo sapiens; for HCR = hypoxic cytotoxicity ratio IC50 (aerobic)/IC50 (hypoxic): HCT-116. In short, it runs like this:
as §1

Data set [3] relates to HCT-116 cells. Briefly: Cell cycle assay by flow cytometry. Conditions: for Sub-G1 (%) / G1 (%) / G2/M (%) / S (%): 24 h. (In general: A flow cytometer gives signals particle by particle.)
In data set [4] the test system is caspase 3/7 in HCT-116 cells. In words: Caspase 3/7 activity. Particulars: 30 µM, 24 h. In short, it runs like this: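 HCT-116 cells were exposed to test compound at 30 µM for 24 h in normoxia or hypoxia. Cells were harvested, washed in PBS, centrifuged (350 g, 5 min) and stained with a FAM-FLICA caspase-3/7 inhibitor kit. Active caspase 3/7 was measured by flow cytometry. Data are mean ± SEM, n=3, compared with solvent control by one-way ANOVA with Tukey post hoc test.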

Data set [5] concerns co-cultured HUVECs and fibroblasts. Briefly: In vitro tube formation test. Particulars: 2 μM, 11 days. In short, it runs like this: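 HUVECs were co-cultured with fibroblasts for 11 days in basal medium, solvent-control medium (0.2% DMSO), or solvent medium with test compound at 2 or 20 μM. Medium ± compound was renewed every 3 days, and suramin served as the kit positive control. HUVECs were stained with anti-CD31, and tube area, length, joints and paths were measured by image analyzer over 5 fields. Quadruplicate wells; mean ± SEM, n=4.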

[6] abbreviates: NCI-H460, 24 h, read-out: Cytotoxicity (IC50) NCI-H460 N.
Where [7] appears, read: NCI-H460, read-out: Cytotoxicity (IC50) NCI-H460 H.
The mark [8] stands for this setting: HCT-116, 24 h, read-out: Cytotoxicity (IC50) HCT-116 N.
Where [9] appears, read: HCT-116, read-out: Cytotoxicity (IC50) HCT-116 H.
[10] abbreviates: HCT-116, read-out: Cytotoxicity (IC50), cell kill under hypoxia.

Values joined by “and” are separate entries in the source; they are usually repeats but may differ in a detail not shown here. Identical values can stand only once. Like-named read-outs stand apart in the source and are kept apart here.

On to `[O-][n+]1nc(NCCCCNc2n[n+]([O-])c3ccccc3[n+]2[O-])nc2ccccc21` [Compound 9c, 3-(4-(1-Oxido-1,2,4-benzotriazin-1-ium-3-yl)aminobutylamino)-1,2,4-benzotriazine-1,4-dioxide], for which the IC50 in data set [1] (setting [6]), in data set [1] (setting [7]), in data set [2] (setting [8]) and in data set [2] (setting [9]) was > 30 µM throughout.
For `NCCNc1n[n+]([O-])c2ccccc2[n+]1[O-]` [Compound 8a, N^1-(1,4-Dioxido-1,2,4-benzotriazine-3-yl)-1,2-ethanediamine], the 50% inhibitory concentration (IC50) (commonly the midpoint of a concentration-inhibition curve) in data set [1] (setting [6]) is 18.7 ± 2.7 µM; in data set [1] (setting [7]) it was 10.1 ± 3.7 µM; in data set [2] (setting [8]) it was 40.3 ± 14.6 µM; in data set [2] (setting [9]), 22.4 ± 9.7 µM; in data set [2] (setting [10]), 22.4 µM. Further, in data set [2], the “HCR = hypoxic cytotoxicity ratio IC50 (aerobic)/IC50 (hypoxic)” value (“HCR = hypoxic cytotoxicity ratio IC50” below) is 1.8.
`NCCCCCCNc1n[n+]([O-])c2ccccc2[n+]1[O-]` [Compound 8e, N^1-(1,4-Dioxido-1,2,4-benzotriazin-3-yl)-1,6-hexanediamine]: the IC50 in data set [1] (setting [6]) amounted to 104 ± 15.1 µM; in data set [1] (setting [7]) it was 68.7 ± 15.1 µM; in data set [2] (setting [8]) it was 91.2 ± 16.2 µM; in data set [2] (setting [9]) it was 62.9 ± 11 µM; in data set [2] (setting [10]), 62.1 µM. In addition, the “HCR = hypoxic cytotoxicity ratio IC50” value in data set [2] turned out to be 1.5.
With “1,2,4-benzotriazine-1-oxide [Compound 1]”, the “effect on HCT-116 cell cycle (G2/M accumulation)” value in data set [3] (data not shown) is “invalid”.
With `[O-][n+]1nc(NCCCCCCNc2n[n+]([O-])c3ccccc3[n+]2[O-])nc2ccccc21` [Compound 9e, 3-(6-(1-Oxido-1,2,4-benzotriazin-1-ium-3-yl)aminohexylamino)-1,2,4-benzotriazine-1,4-dioxide], the IC50 in data set [1] (setting [6]), in data set [1] (setting [7]), in data set [2] (setting [8]) and in data set [2] (setting [9]) was > 30 µM in each case.
Regarding `[O-][n+]1nc(NCCCCCCCNc2n[n+]([O-])c3ccccc3[n+]2[O-])nc2ccccc21` [Compound 9f, 3-(7-(1-Oxido-1,2,4-benzotriazin-1-ium-3-yl)aminoheptylamino)-1,2,4-benzotriazine-1,4-dioxide], the 50% inhibitory concentration (IC50) in data set [1] (setting [6]), in data set [1] (setting [7]), in data set [2] (setting [8]) and in data set [2] (setting [9]) was > 30 µM in each case.
For `[O-][n+]1nc(NCCCCCCCCNc2n[n+]([O-])c3ccccc3[n+]2[O-])nc2ccccc21` [Compound 9g, 3-(8-(1-Oxido-1,2,4-benzotriazin-1-ium-3-yl)aminooctylamino)-1,2,4-benzotriazine-1,4-dioxide], the concentration for half-maximal inhibition (IC50) in data set [1] (setting [6]), in data set [1] (setting [7]), in data set [2] (setting [8]) and in data set [2] (setting [9]) was > 30 µM throughout.
As to `[O-][n+]1nc(NCCCNc2n[n+]([O-])c3ccccc3[n+]2[O-])nc2ccccc21` [Compound 9b, 3-(3-(1-Oxido-1,2,4-benzotriazin-3-yl)aminopropylamino)-1,2,4-benzotriazine-1,4-dioxide], the IC50 in data set [1] (setting [6]) turned out to be 44.6 ± 4.3 µM; in data set [1] (setting [7]), 21.4 ± 4.8 µM; in data set [2] (setting [8]) it was 53.8 ± 4.7 µM; in data set [2] (setting [9]), 28.7 ± 6.7 µM. The “HCR = IC50 (aerobic)/IC50 (hypoxia)” value in data set [1] (NCI-H460) amounted to 2.1. The “Sub-G1 (%)” value was 4.3% in data set [3] (HCT-116, hypoxia, 15 µM); 12.2% and 12.2±2.8% in data set [3] (HCT-116, hypoxia, 30 µM); ~2.8% in data set [3] (HCT-116, normoxia, 15 µM); 2.1% and 2.1±0.1% in data set [3] (HCT-116, normoxia, 30 µM). In addition, the “G1 (%)” value in data set [3] (HCT-116, hypoxia, 30 µM) was 28.1±1.2%; in data set [3] (HCT-116, normoxia, 30 µM), 35.0% and 35.0±5.1%. Besides, the “G2/M (%)” value in data set [3] (HCT-116, hypoxia, 30 µM) is 30.2±3.9%; in data set [3] (HCT-116, normoxia, 30 µM) it was 48.0% and 48.0±1.9%. For the same molecule, the “S (%)” value in data set [3] (HCT-116, hypoxia, 30 µM) turned out to be 29.3±4.7%; in data set [3] (HCT-116, normoxia, 30 µM) it was 14.3±4.1%. Besides, the “level of active caspase 3/7” value in data set [4] (HCT-116, hypoxia, solvent control 7%) is ~23%. In data set [4] (HCT-116, normoxia), the “effect on level of active caspase 3/7” value was “no apparent effect”. Besides, the “reduction of areas, lengths, paths and joints of tube formation” value in data set [5] is reported as 45-50%.
`NCCCCCCCCNc1n[n+]([O-])c2ccccc2[n+]1[O-]` [Compound 8g, N^1-(1,4-Dioxido-1,2,4-benzotriazine-3-yl)-1,8-octanediamine]: the half-inhibitory concentration (IC50) in data set [1] (setting [6]) is 82.7 ± 20.4 µM; in data set [1] (setting [7]) it was 45.8 ± 6.1 µM; in data set [2] (setting [8]), 97 ± 8.7 µM; in data set [2] (setting [9]), 44.8 ± 6 µM; in data set [2] (setting [10]), 44.8 µM. Moreover, in data set [2], the “HCR = hypoxic cytotoxicity ratio IC50” value is 2.2. Besides, the “reduction of areas, lengths, paths and joints of tube formation” value in data set [5] is listed as 31-40%.
On to `[O-][n+]1nc(NCCCCCNc2n[n+]([O-])c3ccccc3[n+]2[O-])nc2ccccc21` [Compound 9d, 3-(5-(1-Oxido-1,2,4-benzotriazin-1-ium-3-yl)aminopentylamino)-1,2,4-benzotriazine-1,4-dioxide], for which the IC50 in data set [1] (setting [6]), in data set [1] (setting [7]), in data set [2] (setting [8]) and in data set [2] (setting [9]) was > 30 µM each time.
`NCCCNc1n[n+]([O-])c2ccccc2[n+]1[O-]` [Compound 8b, N^1-(1,4-Dioxido-1,2,4-benzotriazine-3-yl)-1,3-propanediamine]: the IC50 in data set [1] (setting [6]) came out at 95.6 ± 33.9 µM; in data set [1] (setting [7]), 79.5 ± 26.6 µM; in data set [2] (setting [8]) it was 90.4 ± 3.5 µM; in data set [2] (setting [9]), 54.8 ± 8 µM; in data set [2] (setting [10]), 54.8 µM. In addition, the “HCR = hypoxic cytotoxicity ratio IC50” value in data set [2] is reported as 1.7.
Regarding `NCCCCCNc1n[n+]([O-])c2ccccc2[n+]1[O-]` [Compound 8d, N^1-(1,4-Dioxido-1,2,4-benzotriazine-3-yl)-1,5-pentanediamine], the IC50 in data set [1] (setting [6]) is 101 ± 38.9 µM; in data set [1] (setting [7]), 83.4 ± 33.8 µM; in data set [2] (setting [8]), 93.7 ± 20 µM; in data set [2] (setting [9]), 55.3 ± 7.5 µM; in data set [2] (setting [10]) it was 55.3 µM. In data set [2], the “HCR = hypoxic cytotoxicity ratio IC50” value turned out to be 1.7.
With `NCCCCCCCNc1n[n+]([O-])c2ccccc2[n+]1[O-]` [Compound 8f, N^1-(1,4-Dioxido-1,2,4-benzotriazine-3-yl)-1,7-heptanediamine], the half-maximal inhibitory concentration (IC50) in data set [1] (setting [6]) came to 79.4 ± 22.6 µM; in data set [1] (setting [7]), 42.8 ± 8.3 µM; in data set [2] (setting [8]) it was 78.3 ± 4.9 µM; in data set [2] (setting [9]), 40.8 ± 4.3 µM; in data set [2] (setting [10]) it was 40.8 µM. Further, the “HCR = hypoxic cytotoxicity ratio IC50” value in data set [2] came to 1.9.
